Biological target: Thymidine phosphorylase (Escherichia coli K-12, UniProt P07650)
Experiment: Inhibition of Escherichia coli thymidine phosphorylase; call rule not given here
Procedure, shortened: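 E. coli thymidine phosphorylase, 0.05 or 0.002 U, in potassium phosphate buffer pH 7.4, preincubated with test compound 10 min at 25 °C. A 290 nm pre-read was then taken, substrate added (1.5 mM stock), and absorbance at 290 nm read after 10, 20 and 30 min. Increasing compound concentrations were tested in triplicate. IC50 was calculated from the inhibition data.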

Sequence of Thymidine phosphorylase (P07650 whole entry): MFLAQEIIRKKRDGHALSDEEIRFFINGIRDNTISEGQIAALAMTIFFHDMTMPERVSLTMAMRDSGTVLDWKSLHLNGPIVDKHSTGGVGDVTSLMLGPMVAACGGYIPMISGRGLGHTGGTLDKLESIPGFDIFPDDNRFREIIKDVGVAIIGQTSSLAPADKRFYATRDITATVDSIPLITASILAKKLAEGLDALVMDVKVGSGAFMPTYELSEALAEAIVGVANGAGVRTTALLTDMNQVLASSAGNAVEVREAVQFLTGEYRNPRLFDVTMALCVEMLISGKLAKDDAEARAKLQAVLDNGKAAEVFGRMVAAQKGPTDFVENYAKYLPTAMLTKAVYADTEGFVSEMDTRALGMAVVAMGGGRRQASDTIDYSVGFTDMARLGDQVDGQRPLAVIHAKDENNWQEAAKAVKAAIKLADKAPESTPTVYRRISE

Structure (SMILES)	IC50 (read-out: IC50)	IC50
CCC(=O)N/N=C/c1coc2ccccc2c1=O	146 µM	–
O=c1c(/C=N/c2ncccc2O)coc2ccccc12	340 µM	–
O=c1c(/C=N/c2ccncc2)coc2ccccc12	–	Not Active
O=c1c(/C=N/C(CO)Cc2ccccc2)coc2ccccc12 (configuration not stated)	473 µM	–
O=c1c(/C=N/CC/N=C/c2coc3ccccc3c2=O)coc2ccccc12	150 µM	–
O=c1c(/C=N/c2ccc(Cl)cc2Cl)coc2ccccc12	40.3 µM	–
Cc1ccc(/N=C/c2coc3ccccc3c2=O)cc1	–	Not Active
COc1cc(/N=C/c2coc3ccccc3c2=O)ccc1C	19.8 µM	–
O=c1c(/C=N/c2cccnc2)coc2ccccc12	–	Not Active
Cc1cccc(/N=C/c2coc3ccccc3c2=O)c1	67.3 µM	–

Other lines, results leading:

IC50 (read-out: IC50)	IC50	Structure (SMILES)
480 µM	–	Cc1cccc([N+](=O)[O-])c1/N=C/c1coc2ccccc2c1=O
–	Not Active	COc1cc([N+](=O)[O-])ccc1/N=C/c1coc2ccccc2c1=O
75.9 µM	–	O=C(c1ccccc1)c1cc(Cl)ccc1/N=C/c1coc2ccccc2c1=O
–	Not Active	Cc1cccc(C)c1/N=C/c1coc2ccccc2c1=O
–	Not Active	CC(C)(C)NC(NC(C)(C)C)c1coc2ccccc2c1=O
–	Not Active	COc1cccc(/N=C/c2coc3ccccc3c2=O)c1
–	Not Active	O=C(O)c1ccccc1/N=C/c1coc2ccccc2c1=O

Source: ChEMBL document CHEMBL1153453, “Schiff bases of 3-formylchromone as thymidine phosphorylase inhibitors” (Bioorg Med Chem, 2009)
